# The list is not random: actives were taken first. Their share in the collection is about 4.6%.
# TAAR1 antagonist: human TAAR1 antagonists, primary screen, Fluo-8 calcium fluorescence, CHO RD-HGA16 cells; antagonist; inhibition, % at 3 µM; hit rate 1.5% among 360,000; AID 624466, 2012;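 active = inhibition above a per-plate cutoff, the mean inhibition of test compounds on that plate plus 3 SD, cut at about 49% in these data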;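 note: 0% = DMSO plus EC80 beta-PEA response and 100% = DMSO alone without agonist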
#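 System: CHO RD-HGA16 cells bearing hTAAR1. Reagent: EC80 β-phenethylamine stimulus. Schedule: seeding 17-24 h prior, 75-min 37 °C, 30-min RT dye loading. Signal: Fluo-8 intracellular calcium dye fluorescence, real-time kinetic reads. Read-out: % inhibition from peak post-agonist over basal fluorescence ratio. Benchmarks: vehicle wells and EC80 agonist wells. Replicates: n of 1.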
# OX1R antag-1: OX1R (HCRTR1) antagonists, primary screen, fluorescence, CHO/OX1R cells, Fluo-8 calcium, orexin A | Orexin/Hypocretin receptor type 1 (Homo sapiens), O43613 | Fluo-8 calcium fluorescence | inhibition, % at 5 µM | hit rate 0.43% among 330,000;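 active = inhibition above its plate's threshold, mean inhibition of all tested compounds on the plate plus 3 SD, cut at about 37% in these data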;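 note: 0% = orexin A challenge wells and 100% = SB-334867-A antagonist wells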
# GPR7 antagonist: GPR7 receptor antagonists, primary screen, cell-based, fluorescence, single concentration; GPR7-expressing cells, fluorescence antagonist assay; inhibition, % at 4.4 µM; hit rate 1.1% among 290,000; in the data active = inhibition above about 16%, passing the limit was not always enough;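 note: cells stimulated with the agonist NPW; 0% = agonist with vehicle and 100% = vehicle without agonist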
# Target sequence (P48145 whole entry, looked up): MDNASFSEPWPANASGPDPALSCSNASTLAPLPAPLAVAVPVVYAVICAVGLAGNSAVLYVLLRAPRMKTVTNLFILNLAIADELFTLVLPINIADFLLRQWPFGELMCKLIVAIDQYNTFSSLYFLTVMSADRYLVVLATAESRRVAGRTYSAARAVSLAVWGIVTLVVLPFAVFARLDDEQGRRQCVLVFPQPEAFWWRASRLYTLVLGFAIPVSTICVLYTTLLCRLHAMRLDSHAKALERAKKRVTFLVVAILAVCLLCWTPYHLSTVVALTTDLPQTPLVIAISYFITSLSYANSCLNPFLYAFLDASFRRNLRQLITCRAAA
# CHO parental Ca: ATP-evoked calcium signal inhibitors, parental CHO, primary screen, counter-screen for OX1R antagonist project, cell-based, fluorescence, Fluo-8 calcium dye | hit rate 0.63% among 330,000 | inhibition, % at 5.6 µM | parental CHO-K1, ATP-induced calcium, Fluo-8 fluorescence;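 active = inhibition above that plate's mean sample inhibition plus 3 SD, cut at about 26% in these data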;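 note: 0% = ATP-challenged DMSO wells and 100% = DMSO wells without ATP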
#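 Test system: untransfected parental CHO cell line; also added: ATP stimulus; dosing: 5.6 µM, single dose; signal: calcium-sensitive Fluo-8 fluorescence; measure: percent inhibition of ATP-evoked calcium rise, normalized to controls; benchmarks: low control ATP plus DMSO, high control DMSO only; replication: one well per compound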
# OX1R antag-2: antagonists of human orexin 1 receptor (OX1R) | OX1R-expressing cells, FRET antagonist read-out | inhibition, % at 6.6 µM | hit rate 1.8% among 330,000 | AID 485270, 2010; in the data active = inhibition mostly above about 38%, no sharp cut-off; inactive = mostly below about 40%;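 note: 0% = agonist challenge alone and 100% = reference antagonist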
# TAAR1 agonist: human TAAR1 agonists, primary screen, Fluo-8 calcium fluorescence, CHO RD-HGA16 cells; activation, % at 3 µM; vehicle wells 0%, saturating PEA agonist 100%; hit rate 0.99% among 360,000; AID 624467, 2012; Trace amine-associated receptor 1 (Homo sapiens), Q96RJ0;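 active = activation above the mean activation of all test compounds in the run plus 3 SD, cut at about 38% in these data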
#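 Signal – calcium-sensitive Fluo-8 signal, excitation 470-495, emission 515-575 nm · System – RD-HGA16 (CHO) cells co-expressing Gα16 and hTAAR1 · Incubation – 17-24 h seeding, 75 min 37 °C dye, 30 min RT · Compound dosing – 3 µM single concentration · Repeats – no replicates (n 1)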
# GPR7 antag cf: GPR7 receptor antagonists, confirmation, cell-based, fluorescence, single concentration | inhibition, % at 4.4 µM | AID 1952, 2009 | hit rate 52% among 2,400 | shares compounds with GPR7 antagonist | GPR7-expressing cells, calcium fluorescence antagonist mode; in the data active = inhibition above about 24%;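 note: stimulated with the GPR7 agonist NPW; 0% = agonist plus vehicle and 100% = vehicle alone without agonist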
# MCHR1 antag: MCHR1 antagonists in cells, counter-screen for GPR7 antagonist project, cell-based, fluorescence, human. shares compounds with GPR7 antagonist. MCHR1-expressing cells, fluorescence antagonist assay. inhibition, % at 4.4 µM. hit rate 62% among 2,400. AID 2148, 2009; in the data active = inhibition above about 22%;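 note: 0% = vehicle with agonist and 100% = vehicle without agonist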
# Numbers without * were called inactive; nt = not tested or not shown.
SMILES,TAAR1 antagonist,OX1R antag-1,GPR7 antagonist,CHO parental Ca,OX1R antag-2,TAAR1 agonist,GPR7 antag cf,MCHR1 antag
C=C(CCC(=O)c1ccccc1)C(=O)c1ccccc1,0,4,46*,-3,13,0,86*,78*
Cc1cc(=O)oc2cc(OCc3nnc(-c4ccccc4Br)o3)ccc12,22,-2,31*,1,46,43*,17,25*
Cc1ccc(CC2(C)C(=O)Nc3c(Cl)ccc(Cl)c32)cc1 (centres undefined),32,nt,nt,nt,nt,13,nt,nt
CCCCCc1c(-c2cccc(OC)c2)ncn1CCc1ccccc1OC,48,nt,nt,nt,nt,21,nt,nt
CC1C(=O)N(Cc2ccc(F)cc2)c2ccccc2N1C(=O)c1c(F)cccc1F (centres undefined),25,15,11,9,9,6,nt,nt
Cc1cc(C)nc(/N=C(\N)Nc2ccc(OCc3ccccc3)cc2)n1,106*,105*,101*,89*,19,127*,99*,107*
CNC(=O)/C(C#N)=C/c1c(N(Cc2ccccc2)Cc2ccccc2)nc2c(C)cccn2c1=O,22,-16,39*,-3,14,18,23,49*
CCOC(=O)N1CCC(NC(=O)c2ccc3c(c2)sc2nc(-c4cccc(OC)c4)cn23)CC1,nt,nt,-10,nt,nt,nt,nt,nt
O=C(CSc1ccc(-c2cccs2)nn1)Nc1ccccc1,-19,-7,-10,1,22,4,nt,nt
CC(=O)c1c2c3c(cccc3n(C)c1=O)C(=O)c1ccccc1-2,nt,-26,-7,-8,25,nt,nt,nt
COC(=O)COc1c(/C=C\c2nc(O)c([N+](=O)[O-])c(=O)[nH]2)cccc1OC,-3,-12,-9,2,34,5,nt,nt
CC(Oc1ccccc1)C(=O)N1CCN=C1SCc1ccccc1F (centres undefined),3,-22,11,40*,28,6,nt,nt
CN1CCCN(C(=O)c2cccc3ccccc23)CC1,-15,-6,-13,-7,2,2,nt,nt
O=C(N[C@H](C(=O)N1CCC[C@H]1C(=O)NCCc1ccccc1Cl)c1ccccc1)C1CCCC1,12,nt,nt,nt,nt,24,nt,nt
NS(=O)(=O)c1ccc(CNS(=O)(=O)c2ccc3ccccc3c2)cc1,24,-1,4,8,28,2,nt,nt
CCC(C)NCCOCCOc1ccc(Cl)c(C)c1C (centres undefined),14,-19,21*,-12,7,9,24*,25*
CC(=O)c1ccc(N2CCN(c3ncccn3)CC2)c([N+](=O)[O-])c1,8,3,35*,10,30,0,13,18
O=C(NCc1ccc(Cl)cc1Cl)Nc1nc([C@@H]2O[C@H](CO)[C@@H](O)[C@H](O)[C@H]2O)cs1,-9,nt,nt,nt,nt,1,nt,nt
CN[C@H]1C[C@@H](c2ccccc2)N(C(C)=O)C[C@H]1CO,-28,nt,nt,nt,nt,3,nt,nt
Cc1ccc(C(=O)NC2CCCc3ccccc32)cc1[N+](=O)[O-] (centres undefined),-18,-26,34*,-23,12,-1,25*,55*
CC(C)(C)S(=O)(=O)/C(C#N)=C/c1cccn1S(=O)(=O)c1ccccc1,-33,nt,nt,nt,nt,1,nt,nt
CC1CCN(c2cc(N3CCOCC3)c(F)cc2[N+](=O)[O-])CC1,7,-25,-4,-13,28,24,nt,nt
